# According to ChEMBL document CHEMBL2375295, “Site-specific and far-red-light-activatable prodrug of combretastatin A-4 using photo-unclick chemistry” (J Med Chem, 2013):
# Activity calls are given as the source filed them. The rule behind the calls is not given here.
# Tests used:
# Mus musculus [1] = experiment: Biodistribution in nu/nu mouse at 24 umol/kg, ip followed by irradiation with diode laser light for 1.5 hrs by optical imaging analysis; type: ADME, organism-based; conditions: in vivo, TDE = time-dependent effect
# How it was run: (§1)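 The FRET probe was formulated as a Tween 80 paste, extracted into 5% dextrose, filtered, and quantified by CMP absorbance. It was given at 24 μmol/kg ip. At 1.5 h the neck region was irradiated with a 690 nm diode laser at 500 mW/cm2. Mice were under 2.5% isoflurane anesthesia, and fluorescence images were taken after 0, 10, 20 and 30 min irradiation.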
# Mus musculus [2] = experiment: Biodistribution in nu/nu mouse at 24 umol/kg, ip followed by irradiation with diode laser light for 1.5 hrs measured after 10 to 30 mins by optical imaging analysis; type: ADME, organism-based; conditions: in vivo; how it was run: as §1
# Colon 26 [3] = experiment: Antitumor activity against mouse Colon 26 cells allografted in BALB/c mouse at 4 umol/kg, ip qd for 2 days measured 30 mins post irradiation with diode laser light; type: functional, organism-based
# How it was run: (§2)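 Colon 26 cells (2 × 10^6 in PBS) were implanted sc in the lower back-neck of 4–6-week-old BALB/c mice. Mice were used once tumors reached 3–5 mm diameter. Doses came from DMSO stocks diluted in 1% Tween 80/5% dextrose and filtered, given as 200 μL ip daily on days 0, 1 and 2. After 1.5 h mice were anesthetized (ketamine/xylazine) and tumors irradiated at 690 nm, 200 mW/cm2 for 30 min (360 J/cm2). Tumor volume was lw2/2 by caliper, and body weight was followed. Groups had six mice; control had three.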
# MCF7 [4] = experiment: Ratio of IC50 for darktoxicity against human MCF7 cells to IC50 for cytotoxicity against human MCF7 cells in presence of diode laser light; type: functional
# MCF7 [5] = experiment: Cytotoxicity against human MCF7 cells incubated for 24 hrs followed by irradiated with diode laser light for 30 mins; type: functional, cell-based; conditions: MCF7, light or radiation study
# How it was run: (§3)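 MCF-7 cells were grown in α-MEM with 10% bovine growth serum, seeded at 5000/well and grown 24 h at 37 °C, 5% CO2. Compounds were diluted from 2 mM DMSO stocks into medium and incubated 24 h. Phototoxicity plates were shaken and irradiated at 690 nm, 5.6 mW/cm2 for 30 min. Dark plates were kept unlit for 30 min. After 3 days, MTT viability was read at A570 minus A650 and expressed as % of untreated.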
# MCF7 [6] = experiment: Darktoxicity against human MCF7 cells incubated for 24 hrs followed by 30 mins incubation in dark measured after 3 days by MTT assay; type: cell-based; how it was run: as §3
# Tubulin (Homo sapiens) [7] = target: T1, Tubulin (Homo sapiens) (UniProt P68371+Q9H4B7+P0DPH7+P68366+Q13509+Q71U36+P04350+Q3ZCM7+P07437+P68363+Q9BQE3+Q6PEY2+Q13885+Q9BVA1+Q9BUF5); experiment: Inhibition of tubulin polymerization (unknown origin) at 3 uM after 1 hr by fluorescence plate reader analysis; type: protein-complex assay
# How it was run: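 Kit-based fluorescence assay: tubulin plus GTP in buffer with test agent at 3 μM final, incubated at 37 °C. Polymerization was monitored kinetically at ex 360/em 450 nm against a vehicle-only control. Inhibition was assessed after 1 h incubation, as mean ± SD of three experiments.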
# Tubulin (Homo sapiens) [8] = target: T1, Tubulin (Homo sapiens); experiment: Inhibition of tubulin polymerization (unknown origin) at 3 uM after 20 mins by fluorescence plate reader analysis; type: protein-complex assay
# Colon 26 [9] = experiment: Antitumor activity against mouse Colon 26 cells allografted in BALB/c mouse at 2 umol/kg, ip qd for 2 days measured 30 mins post irradiation with diode laser light; type: functional, organism-based; how it was run: as §2
# Mus musculus [10] = experiment: Toxicity in mouse Colon 26 cells allografted BALB/c mouse assessed as change in body weight at 2 to 4 umol/kg, ip qd for 2 days measured 30 mins post irradiation with diode laser light; type: organism-based; conditions: in vivo; how it was run: as §2
# Colon 26 (Mus musculus) [11] = experiment: Prodrug conversion in mouse Colon 26 cells assessed as death of neighboring cells at 50 nM incubated for 24 hrs followed by irradiation with diode laser light for 15 mins measured after 48 hrs by Calcein AM live cell staining assay; conditions: colon 26, 0.05 µM
# Tubulin (Homo sapiens) [12] = target: T1, Tubulin (Homo sapiens); experiment: Inhibition of tubulin polymerization (unknown origin) at 3 uM after 1 hr by fluorescence plate reader analysis
# Colon 26 (Mus musculus) [13] = experiment: Prodrug conversion in mouse Colon 26 cells assessed as death of neighboring cells at 5 uM incubated for 24 hrs followed by irradiation with diode laser light for 15 mins measured after 48 hrs by Calcein AM live cell staining assay; conditions: colon 26, 5 µM
Compound,Ratio IC50 (MCF7 [4]),IC50 (MCF7 [5]),IC50 (MCF7 [6]),inhibition (Tubulin (Homo sapiens) [7]),inhibition (Tubulin (Homo sapiens) [8]),further results
CCN(CC)c1ccc2c(-c3ccccc3C(=O)OCN3CCN(/C=C/OC(=O)COc4ccc(-c5c6nc(c(-c7ccccc7)c7ccc(s7)c(-c7ccccc7)c7nc(c(-c8ccccc8)c8ccc5s8)C=C7)C=C6)cc4)CC3)c3ccc(=[N+](CC)CC)cc-3oc2c1.[Cl-],–,–,–,–,–,Drug uptake (Mus musculus [1]): tde; Drug uptake (Mus musculus [2]): Active
COc1ccc(/C=C\c2cc(OC)c(OC)c(OC)c2)cc1OC(=O)/C=C/N1CCC(COC(=O)COc2ccc(-c3c4nc(c(-c5ccccc5)c5ccc(s5)c(-c5ccccc5)c5nc(c(-c6ccccc6)c6ccc3s6)C=C5)C=C4)cc2)CC1,6,28 nM,164 nM,6%,inactive,Activity (Colon 26 [3]): Active; Activity (Colon 26 [9]): Active; Activity (Mus musculus [10]): Non-toxic; Drug metabolism (Colon 26 (Mus musculus) [11]): Active
CC(=O)O[C@H]1C(=O)[C@@]2(C)[C@H]([C@H](OC(=O)c3ccccc3)[C@]3(O)C[C@H](OC(=O)[C@H](O)[C@@H](NC(=O)c4ccccc4)c4ccccc4)C(C)=C1C3(C)C)[C@]1(OC(C)=O)CO[C@@H]1C[C@@H]2O,–,–,–,–,–,inhibition (Tubulin (Homo sapiens) [12]): Active
O=C(O)COc1ccc(-c2c3nc(c(-c4ccccc4)c4ccc(s4)c(-c4cccs4)c4nc(c(-c5ccc(OCC(=O)O)cc5)c5ccc2s5)C=C4)C=C3)cc1,–,–,–,–,–,Drug metabolism (Colon 26 (Mus musculus) [13]): Not Active
COc1ccc(/C=C\c2cc(OC)c(OC)c(OC)c2)cc1O [COMBRETASTATIN A4],–,–,9 nM,–,–,–
COc1ccc(/C=C\c2cc(OC)c(OC)c(OC)c2)cc1OCCCN1CCN(C(=O)COc2ccc(-c3c4nc(c(-c5ccccc5)c5ccc(s5)c(-c5ccccc5)c5nc(c(-c6ccccc6)c6ccc3s6)C=C5)C=C4)cc2)CC1,1.7,1060 nM,1800 nM,9%,inactive,–
